Laboratory results reported in ChEMBL document CHEMBL4689842, “EUbOPEN Chemogenomics Library wave 1” (2021).

Tested on: HEK-293T
Test: Multiplex assay against HEK293T;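 on Population Tubulin-Different-Phenotype (%): share of the cells with healthy nuclei that show this phenotype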
Type: toxicity, cell-based
Conditions: human
Outline: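 Cells stained live at seeding with Hoechst33342, BioTracker Green Microtubule Cytoskeleton Dye, MitoTracker Red and Annexin V Alexa Fluor 680 were imaged on a CQ1 microscope at 37°C and 5% CO2 after compound addition. Their classification by CellPathfinder machine-learning gating ran from Hoechst high-intensity objects versus normal cells, to healthy, pyknosed or fragmented nuclei among normal cells, to mitotic or apoptotic among pyknosed cells. Tubulin, mitochondrial-mass and membrane-permeability phenotypes are per cents of healthy-nucleus cells.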

[1] = 12 h, 1 µM, compound concentration 1 uM, replicate 1
[2] = 12 h, 1 µM, compound concentration 1 uM, replicate 2
[3] = 12 h, 10 µM, compound concentration 10 uM, replicate 1
[4] = 12 h, 10 µM, compound concentration 10 uM, replicate 2
[5] = 24 h, 1 µM, compound concentration 1 uM, replicate 1
[6] = 24 h, 1 µM, compound concentration 1 uM, replicate 2
[7] = 24 h, 10 µM, compound concentration 10 uM, replicate 1
[8] = 24 h, 10 µM, compound concentration 10 uM, replicate 2
[9] = 48 h, 1 µM, compound concentration 1 uM, replicate 1
[10] = 48 h, 1 µM, compound concentration 1 uM, replicate 2
[11] = 48 h, 10 µM, compound concentration 10 uM, replicate 1
[12] = 48 h, 10 µM, compound concentration 10 uM, replicate 2

CC[C@H](C)C(=O)O[C@H]1C[C@@H](C)C=C2C=C[C@H](C)[C@H](CC[C@@H]3C[C@@H](O)CC(=O)O3)[C@H]21 [LOVASTATIN]
Population Apoptotic (%) [1]: 48% | Population Fragmented Nuclei (%) [1]: 22% | Population Healthy Nuclei (%) [1]: 16% | Population Hoechst High Intensity Objects (%) [1]: 14% | Population Mitochondria Different-Phenotype (%) [1]: 68% | Population Mitotic Cells (%) [1]: 51% | Population Normal (%) [1]: 85% | Population Pyknosed Nuclei (%) [1]: 60% | Population Tubulin-Different-Phenotype (%) [1]: 28% | Total Cell Count [1]: 174 | Population Apoptotic (%) [2]: 7% | Population Fragmented Nuclei (%) [2]: 4% | Population Healthy Nuclei (%) [2]: 44% | Population Hoechst High Intensity Objects (%) [2]: 4% | Population Membrane Permeable-Phenotype (%) [2]: 4% | Population Mitochondria Different-Phenotype (%) [2]: 11% | Population Mitotic Cells (%) [2]: 92% | Population Normal (%) [2]: 95% | Population Pyknosed Nuclei (%) [2]: 50% | Population Tubulin-Different-Phenotype (%) [2]: 9% | Total Cell Count [2]: 227 | Population Apoptotic (%) [3]: 47% | Population Fragmented Nuclei (%) [3]: 8% | Population Healthy Nuclei (%) [3]: 33% | Population Hoechst High Intensity Objects (%) [3]: 14% | Population Membrane Permeable-Phenotype (%) [3]: 1% | Population Mitochondria Different-Phenotype (%) [3]: 89% | Population Mitotic Cells (%) [3]: 52% | Population Normal (%) [3]: 85% | Population Pyknosed Nuclei (%) [3]: 57% | Population Tubulin-Different-Phenotype (%) [3]: 39% | Total Cell Count [3]: 341 | Population Apoptotic (%) [4]: 10% | Population Fragmented Nuclei (%) [4]: 5% | Population Healthy Nuclei (%) [4]: 45% | Population Hoechst High Intensity Objects (%) [4]: 3% | Population Membrane Permeable-Phenotype (%) [4]: 4% | Population Mitochondria Different-Phenotype (%) [4]: 21% | Population Mitotic Cells (%) [4]: 89% | Population Normal (%) [4]: 96% | Population Pyknosed Nuclei (%) [4]: 49% | Population Tubulin-Different-Phenotype (%) [4]: 16% | Total Cell Count [4]: 266 | Population Apoptotic (%) [5]: 50% | Population Fragmented Nuclei (%) [5]: 30% | Population Healthy Nuclei (%) [5]: 16% | Population Hoechst High Intensity Objects (%) [5]: 19% | Population Membrane Permeable-Phenotype (%) [5]: 4% | Population Mitochondria Different-Phenotype (%) [5]: 52% | Population Mitotic Cells (%) [5]: 50% | Population Normal (%) [5]: 80% | Population Pyknosed Nuclei (%) [5]: 52% | Population Tubulin-Different-Phenotype (%) [5]: 32% | Total Cell Count [5]: 192 | Population Apoptotic (%) [6]: 8% | Population Fragmented Nuclei (%) [6]: 3% | Population Healthy Nuclei (%) [6]: 65% | Population Hoechst High Intensity Objects (%) [6]: 3% | Population Membrane Permeable-Phenotype (%) [6]: 6% | Population Mitochondria Different-Phenotype (%) [6]: 13% | Population Mitotic Cells (%) [6]: 91% | Population Normal (%) [6]: 96% | Population Pyknosed Nuclei (%) [6]: 30% | Population Tubulin-Different-Phenotype (%) [6]: 20% | Total Cell Count [6]: 287 | Population Apoptotic (%) [7]: 38% | Population Fragmented Nuclei (%) [7]: 12% | Population Healthy Nuclei (%) [7]: 37% | Population Hoechst High Intensity Objects (%) [7]: 17% | Population Membrane Permeable-Phenotype (%) [7]: 1% | Population Mitochondria Different-Phenotype (%) [7]: 73% | Population Mitotic Cells (%) [7]: 61% | Population Normal (%) [7]: 82% | Population Pyknosed Nuclei (%) [7]: 50% | Population Tubulin-Different-Phenotype (%) [7]: 37% | Total Cell Count [7]: 349 | Population Apoptotic (%) [8]: 14% | Population Fragmented Nuclei (%) [8]: 4% | Population Healthy Nuclei (%) [8]: 57% | Population Hoechst High Intensity Objects (%) [8]: 4% | Population Membrane Permeable-Phenotype (%) [8]: 6% | Population Mitochondria Different-Phenotype (%) [8]: 17% | Population Mitotic Cells (%) [8]: 85% | Population Normal (%) [8]: 95% | Population Pyknosed Nuclei (%) [8]: 37% | Population Tubulin-Different-Phenotype (%) [8]: 20% | Total Cell Count [8]: 320 | Population Apoptotic (%) [9]: 49% | Population Fragmented Nuclei (%) [9]: 29% | Population Healthy Nuclei (%) [9]: 28% | Population Hoechst High Intensity Objects (%) [9]: 15% | Population Membrane Permeable-Phenotype (%) [9]: 2% | Population Mitochondria Different-Phenotype (%) [9]: 42% | Population Mitotic Cells (%) [9]: 50% | Population Normal (%) [9]: 84% | Population Pyknosed Nuclei (%) [9]: 41% | Population Tubulin-Different-Phenotype (%) [9]: 40% | Total Cell Count [9]: 205 | Population Apoptotic (%) [10]: 3% | Population Fragmented Nuclei (%) [10]: 6% | Population Healthy Nuclei (%) [10]: 81% | Population Hoechst High Intensity Objects (%) [10]: 3% | Population Membrane Permeable-Phenotype (%) [10]: 7% | Population Mitochondria Different-Phenotype (%) [10]: 4% | Population Mitotic Cells (%) [10]: 96% | Population Normal (%) [10]: 96% | Population Pyknosed Nuclei (%) [10]: 11% | Population Tubulin-Different-Phenotype (%) [10]: 20% | Total Cell Count [10]: 588 | Population Apoptotic (%) [11]: 42% | Population Fragmented Nuclei (%) [11]: 17% | Population Healthy Nuclei (%) [11]: 37% | Population Hoechst High Intensity Objects (%) [11]: 19% | Population Membrane Permeable-Phenotype (%) [11]: 2% | Population Mitochondria Different-Phenotype (%) [11]: 46% | Population Mitotic Cells (%) [11]: 57% | Population Normal (%) [11]: 80% | Population Pyknosed Nuclei (%) [11]: 45% | Population Tubulin-Different-Phenotype (%) [11]: 39% | Total Cell Count [11]: 384 | Population Apoptotic (%) [12]: 8% | Population Fragmented Nuclei (%) [12]: 5% | Population Healthy Nuclei (%) [12]: 72% | Population Hoechst High Intensity Objects (%) [12]: 4% | Population Membrane Permeable-Phenotype (%) [12]: 6% | Population Mitochondria Different-Phenotype (%) [12]: 5% | Population Mitotic Cells (%) [12]: 91% | Population Normal (%) [12]: 95% | Population Pyknosed Nuclei (%) [12]: 21% | Population Tubulin-Different-Phenotype (%) [12]: 24% | Total Cell Count [12]: 484
